From PubChem BioAssay
XBP1 UPR activ: activators of adaptive XBP1 UPR arm, primary screen, cell-based, CHO-XBP1 luciferase reporter, luminescence, uHTS. IRE1-XBP1 UPR activation; percent of tunicamycin response, DMSO as zero. activation, % at 20 µM. 330,000 compounds, 0.33% hits;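 active = versus positive control, 20 µM dose yields 30% or more activation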;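 also: 100% = tunicamycin at 10 µg/mL and 0% = DMSO only wells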
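Assay system: CHO-XBP1 luciferase reporter cells; Schedule: 6 h treatment, 37 °C; Detection: glow luminescence from Steady-Glo reagent; Benchmarks: high control tunicamycin 10 µg/mL final, low control DMSO vehicle only.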
UPR CHOP act: activators of apoptotic CHOP UPR arm, primary screen, cell-based, CHO-CHOP luciferase reporter, luminescence, uHTS. UPR activation; percent of tunicamycin response over DMSO baseline. activation, % at 10 µM. 330,000 compounds, 0.34% hits;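 active = at 10 µM dose, activation of 40% or more, normalized to positive control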;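 also: 100% = tunicamycin at 10 µg/mL and 0% = DMSO alone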
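Test system: CHO CHOP reporter cells. Input: 500 CHO-CHOP cells per well. Medium: F12 with 10% FBS. Technique: luciferase luminescence. Measure: percent activation relative to tunicamycin control. Dosing: 10 µM compound, 0.5% DMSO. Timing: 16-18 h cell attachment, then 6 h compound exposure, 37 °C.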
tim23-1 inh: growth inhibitors of tim23-1 mutant yeast, primary screen, luminescence, uHTS; S. cerevisiae tim23-1 growth, BacTiter-Glo luminescence, 24 h; inhibition, % at 20 µM; 330,000 compounds, 1.3% hits; AID 463212, 2010;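 active = growth inhibition of the mutant yeast at or above 50%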;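 also: temperature-sensitive mutant grown at 25 °C; plate controls were DMSO-treated mutant yeast for no effect and medium wells lacking yeast for full effect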
tim10-1 inh: growth inhibitors of tim10-1 mutant yeast, primary screen, luminescence, uHTS; S. cerevisiae tim10-1 ts strain growth, BacTiter-Glo, 24 h; inhibition, % at 20 µM; 330,000 compounds, 2.2% hits;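 active = inhibition of at least 40%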;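 also: mutant grown at 25 °C; 0% = DMSO wells with yeast and 100% = wells holding no yeast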
TIM10 inh: growth inhibitors of isogenic TIM10 control yeast, primary screen, counter-screen for tim10-1 yeast inhibitor project, luminescence, uHTS; S. cerevisiae TIM10 strain growth, BacTiter-Glo luminescence, 24 h; inhibition, % at 10 µM; 330,000 compounds, 1.4% hits;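 active = inhibition of 40% or more at the single tested concentration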;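 also: wild-type TIM10 isogenic control strain grown at permissive 25 °C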
tim10-1 confirm: growth inhibitors of tim10-1 mutant yeast, confirmation, single concentration, luminescence, S. cerevisiae; 7,400 compounds, 56% hits; S. cerevisiae tim10-1 ts strain growth, BacTiter-Glo, 24 h; shares compounds with tim10-1 inh; inhibition, % at 20 µM; AID 463213, 2010;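 active = inhibition of yeast growth at or above a set limit in either of two repeat tests at 20 µM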;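 also: tim10-1 mutant grown at permissive 25 °C to find synthetic lethal compounds; 0% = DMSO yeast wells and 100% = medium wells without yeast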
tim10 confirm: growth inhibitors of wild-type TIM10 yeast, confirmation, counter-screen for tim10-1 synthetic lethality project, single concentration, luminescence, S. cerevisiae | inhibition, % at 10 µM | S. cerevisiae tim10 strain growth, BacTiter-Glo luminescence, 24 h | shares compounds with TIM10 inh | 4,600 compounds, 63% hits;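 active = inhibition of yeast growth at or above a set limit in either of two replicates at 10 µM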;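 also: this counterscreen used the strain with wild-type TIM10; 0% = yeast with DMSO and 100% = medium wells lacking yeast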
tim23-1 conf: tim23-1 mutant yeast growth inhibitors, confirmation, luminescence, single concentration; AID 463218, 2010; S. cerevisiae tim23-1 growth, BacTiter-Glo luminescence, 24 h; shares compounds with tim23-1 inh; 4,400 compounds, 83% hits; inhibition, % at 20 µM;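 active = inhibition above about 39% in either of two replicate wells at 20 µM, limit read from the data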;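 also: temperature-sensitive tim23-1 mutant grown at 25 °C; 0% = DMSO wells with yeast and 100% = medium wells without yeast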
Active calls of the source: *; x = no result shown. An excerpt weighted towards active compounds, which were near 3.9% of everything screened.

SMILES	XBP1 UPR activ	UPR CHOP act	tim23-1 inh	tim10-1 inh	TIM10 inh	tim10-1 confirm	tim10 confirm	tim23-1 conf
Cc1ccc2oc(-c3cccc(NC(=S)NC(=O)c4cccs4)c3)nc2c1	-1	5	-2	17	21	x	x	x
CC(=O)Cc1nsc(NC(=O)c2ccccc2)n1	4	-3	6	18	38	x	x	x
CC(C)CC[n+]1ccn(-c2nc3ccccc3nc2[N-]S(=O)(=O)c2ccc(Cl)cc2)c1	-1	2	7	8	10	x	x	x
CCCCOc1ccc(-c2cc(C(=O)NNC(=S)NCC)c3ccccc3n2)cc1	5	-1	67*	72*	47*	70*	46*	74*
COCCCN(C(=O)CSCc1c(C)noc1C)c1c(N)n(Cc2ccccc2)c(=O)[nH]c1=O	0	-1	-5	4	18	x	x	x
CC(C)(C)c1ccc(OCC(=O)NNC(=S)NC(=O)c2ccco2)c(Br)c1	-1	-1	27	22	32	x	x	x
FC(F)(F)c1cccc(NC(=S)Nc2ccc(Cl)c(Cl)c2)c1	1	16	86*	73*	76*	82*	73*	90*
O=C(COC(=O)C12CC3CC(CC(C3)C1)C2)Nc1ccc(OC(F)F)cc1	4	-2	59*	44*	57*	22	46*	62*
CCN(CC)c1ncnc2c1cnn2Cc1ccc(C)cc1	6	0	28	31	-3	x	x	x
CN(Cc1ccccc1)S(=O)(=O)c1ccc(NC(=O)c2ccccc2C(=O)O)cc1	0	-1	2	4	-21	x	x	x
Cc1ccc(-c2cc(-c3ccc(C)cc3O)[nH]n2)cc1	2	5	41	9	33	x	x	x
O=c1c(-c2ccccc2)c(O)c2cccc3c2n1CCC3	0	3	-33	-12	35	x	x	x
O=S(=O)(c1ccccc1)[C@@]1(c2ccccc2)C[C@@H]2ON=C(c3cccc(-c4ccccc4)c3)[C@@H]2C1	-5	2	4	1	-7	x	x	x
N#Cc1cc(-c2ccccc2)[nH]c1-c1nccc2ccccc12	1	-1	51*	42*	23	18	x	44*
O=C1/C(=C/c2ccccn2)COc2ccccc21	4	1	76*	54*	64*	68*	75*	72*
O=C(O)CSc1cc(C(F)(F)F)nc(-c2ccccn2)n1	0	0	3	6	6	x	x	x
COc1ccc2c(=O)c(-c3nc(C)cs3)coc2c1	-4	-5	52*	43*	64*	33*	-39	65*
Cc1ccc2c(c1)N=C(c1ccccc1)CC(C(Cl)Cl)=N2	-3	8	74*	60*	60*	48*	56*	67*
CC(=O)Oc1ccc(-c2cccc(C(=O)OCC(=O)N(C)c3ccccc3)c2)cc1	1	0	50*	46*	21	34*	x	37
CCOCCCNC(=O)/C(C#N)=C/c1ccc(Cl)c([N+](=O)[O-])c1	-6	-1	86*	47*	66*	73*	82*	88*
O=C(COC(=O)C1C2CC3OC(=O)C1C3C2)Nc1ccccc1 (centres undefined)	4	1	14	11	-9	x	x	x
